Assay results published in ChEMBL document CHEMBL5154920, “Ispinesib as an Effective Warhead for the Design of Autophagosome-Tethering Chimeras: Discovery of Potent Degraders of Nicotinamide Phosphoribosyltransferase (NAMPT)” (J Med Chem, 2022).
Calls of active or inactive are those of the source. The rule behind the calls is not given here.

What was measured:
[1] = target: T1, LC3/Nicotinamide phosphoribosyltransferase (Homo sapiens) (UniProt P43490+Q9BXW4+Q9GZQ8+Q9H492); experiment: Autophagosome tethering activity at NAMPT overexpressing human A2780 cells assessed as lysosome-mediated degradation of NAMPT at 3 uM incubated for 48 hrs; type: cell-based
Summary of the method: (§1)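 A2780 cells were exposed to compound for 48 h. The medium was then removed and the cells washed three times with PBS and lysed on ice in RIPA buffer for 30 min. Lysates were centrifuged at 1.2 × 10^5 g, 4 °C, for 15 min. Protein was quantified by BCA and denatured at 100 °C. Blots were blocked in 5% BSA/TBST for 2 h, probed with primary antibody at 4 °C overnight and secondary for 1 h, and NAMPT was read on Odyssey.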

[2] = target: T2, Nicotinamide phosphoribosyltransferase (Homo sapiens, UniProt P43490); experiment: Inhibition of NAMPT (unknown origin) measured after 90 mins by measuring fluorescence intensity
Target sequence in this assay (P43490 whole entry): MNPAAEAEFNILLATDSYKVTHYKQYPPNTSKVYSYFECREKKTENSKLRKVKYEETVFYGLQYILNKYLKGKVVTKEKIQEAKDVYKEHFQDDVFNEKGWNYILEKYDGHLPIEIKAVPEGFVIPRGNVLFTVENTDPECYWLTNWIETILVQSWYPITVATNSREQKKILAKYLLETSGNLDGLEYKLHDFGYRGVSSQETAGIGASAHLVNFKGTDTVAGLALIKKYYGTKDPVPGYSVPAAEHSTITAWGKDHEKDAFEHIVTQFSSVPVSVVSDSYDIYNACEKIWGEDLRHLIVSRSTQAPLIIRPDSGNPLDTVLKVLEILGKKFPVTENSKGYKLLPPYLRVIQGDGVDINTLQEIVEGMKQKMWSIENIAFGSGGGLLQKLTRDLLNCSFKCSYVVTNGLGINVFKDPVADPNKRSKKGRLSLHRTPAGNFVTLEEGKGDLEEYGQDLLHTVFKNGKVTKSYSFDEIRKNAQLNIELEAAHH

[3] = target: T1, LC3/Nicotinamide phosphoribosyltransferase (Homo sapiens); experiment: Autophagosome tethering activity at NAMPT overexpressing human A2780 cells assessed as lysosome-mediated degradation of NAMPT at 0.1 uM incubated for 48 hrs; type: cell-based; summary of the method: as §1
[4] = Inhibition of kinesin spindle protein (unknown origin); set-up: species or system Homo sapiens
[5] = target: T3, Microtubule-associated protein 1 light chain 3 beta (Homo sapiens, UniProt Q9GZQ8); experiment: Binding affinity to human recombinant LC3B assessed as dissociation constant by isothermal titration calorimetry
Summary of the method: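 Reverse titration of recombinant LC3B (1500 μM in syringe) into a cell holding 100 μM ligand, in 20 mM HEPES-HCl pH 7.3, 100 mM NaCl, 1% DMSO, at 25 °C. Injections were spaced 120 s apart so the signal returned to baseline. Thermodynamic parameters and KD came from the titration isotherm.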

[6] = test system: A2780; experiment: Cytotoxicity against human A2780 cells; type: functional, cell-based
[7] = test system: A2780; experiment: Antiproliferative activity against human A2780 cells overexpressing NAMPT assessed as cell growth inhibition incubated for 72 hrs; type: functional, cell-based; details: A2780, 72 h
[8] = test system: HCT-116; experiment: Antiproliferative activity against human HCT-116 cells expressing NAMPT assessed as cell growth inhibition incubated for 72 hrs; type: functional, cell-based
[9] = target: T2, Nicotinamide phosphoribosyltransferase; experiment: Binding affinity to NAMPT in human A2780 cell lysate assessed as thermal stability incubated at 51 to 63 degree Celsius for 4 hrs by Western blotting based CETSA method; type: subcellular
Summary of the method: (§2)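 CETSA: A2780 cells were seeded at × 107/well and incubated overnight at 37 °C, 5% CO2. Compound was added at the indicated concentration for 4 h. Cells were collected and lysed by three 5-min liquid-nitrogen freeze cycles, then centrifuged at 1.2 × 10^5 g, 4 °C, for 15 min. Supernatants were denatured at 100 °C and protein level was detected by SDS-PAGE.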
Target sequence in this assay (P43490 whole entry, looked up): as the sequence (P43490 whole entry) above

[10] = target: T3, Microtubule-associated protein 1 light chain 3 beta; experiment: Binding affinity to LC3B (unknown origin) assessed as dissociation constant by surface plasmon resonance analysis
[11] = test system: MDA-MB-231; experiment: Antiproliferative activity against human MDA-MB-231 cells overexpressing NAMPT assessed as cell growth inhibition incubated for 72 hrs; type: functional, cell-based
[12] = Stability of compound in 1640 culture medium measured up to 72 hrs by HPLC analysis; type: physicochemical
[13] = test system: A2780; experiment: Binding affinity to KSP in human A2780 cell lysate incubated at 51 to 63 degree Celsius for 4 hrs by Western blotting based CETSA method; type: subcellular; summary of the method: as §2
[14] = target: T3, Microtubule-associated protein 1 light chain 3 beta; experiment: Binding affinity to human recombinant LC3B assessed as dissociation constant incubated for 30 mins by fluorescence anisotropy assay
Summary of the method: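 Fluorescence anisotropy used fluorescein-labeled ispinesib as the tracer, diluted to 50 nM in HEPES buffer, final 25 nM. A twofold serial dilution of LC3 protein in HEPES buffer was added. KD was derived from anisotropy. Measurements were done in triplicate and given as mean ± standard deviation.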

[15] = test system: HeLa; experiment: Drug localization in human HeLa cells by measuring colocalization with lysosome probe treated for 2 hrs by confocal microscopy; type: functional, cell-based
Summary of the method: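 HeLa cells were treated with the green fluorescent probe for 2 h, then stained with a red lysosome probe for another 1.5 h. Colocalization was imaged by confocal microscopy.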

| Activity [1] [%] | IC50 [2] [nM] | Activity [3] [%] | SMILES | also measured |
| --- | --- | --- | --- | --- |
| 86 | 15 | 9 | Cc1ccc(C(=O)N(CCCNC(=O)CCCCCCN2CCN(S(=O)(=O)c3ccc(NC(=S)NCc4cccnc4)cc3)CC2)[C@@H](c2nc3cc(Cl)ccc3c(=O)n2Cc2ccccc2)C(C)C)cc1 |  |
|  |  |  | Cc1ccc(C(=O)N(CCCN)[C@H](c2nc3cc(Cl)ccc3c(=O)n2Cc2ccccc2)C(C)C)cc1 | IC50 [4]: 0.5 nM; Kd [5]: 11.8 µM; Activity [6]: Active |
| 93 | 13 | 33 | Cc1ccc(C(=O)N(CCCNC(=O)CCCCCCCCCCN2CCN(S(=O)(=O)c3ccc(NC(=S)NCc4cccnc4)cc3)CC2)[C@@H](c2nc3cc(Cl)ccc3c(=O)n2Cc2ccccc2)C(C)C)cc1 |  |
| 91 | 23 | 90 | Cc1ccc(C(=O)N(CCCNC(=O)CCCCCCCCN2CCN(S(=O)(=O)c3ccc(NC(=S)NCc4cccnc4)cc3)CC2)[C@@H](c2nc3cc(Cl)ccc3c(=O)n2Cc2ccccc2)C(C)C)cc1 | IC50 [7]: 46 nM; Activity [8]: Active; Activity [9]: Active; Kd [10]: 933 nM; Activity [11]: Active; Stability [12]: Stable; Activity [13]: Active |
| 91 | 10 | 76 | Cc1ccc(C(=O)N(CCCNC(=O)CCOCCOCCOCCN2CCN(S(=O)(=O)c3ccc(NC(=S)NCc4cccnc4)cc3)CC2)[C@@H](c2nc3cc(Cl)ccc3c(=O)n2Cc2ccccc2)C(C)C)cc1 |  |
| 92 | 34 | 85 | Cc1ccc(C(=O)N(CCCNC(=O)CCCCCCCCCN2CCN(S(=O)(=O)c3ccc(NC(=S)NCc4cccnc4)cc3)CC2)[C@@H](c2nc3cc(Cl)ccc3c(=O)n2Cc2ccccc2)C(C)C)cc1 |  |
| 83 | 19 | 1 | Cc1ccc(C(=O)N(CCCNC(=O)CCCCCCCN2CCN(S(=O)(=O)c3ccc(NC(=S)NCc4cccnc4)cc3)CC2)[C@@H](c2nc3cc(Cl)ccc3c(=O)n2Cc2ccccc2)C(C)C)cc1 |  |
| 86 | 10 | 1 | Cc1ccc(C(=O)N(CCCNC(=O)CCOCCN2CCN(S(=O)(=O)c3ccc(NC(=S)NCc4cccnc4)cc3)CC2)[C@@H](c2nc3cc(Cl)ccc3c(=O)n2Cc2ccccc2)C(C)C)cc1 |  |
|  |  |  | Cc1ccc(C(=O)N(CCCNC(=S)Nc2ccc3c(c2)C(=O)OC32c3ccc(O)cc3Oc3cc(O)ccc32)[C@@H](c2nc3cc(Cl)ccc3c(=O)n2Cc2ccccc2)C(C)C)cc1 | Kd [14]: 175 nM; Activity [15]: Active |
|  |  |  | O=S(=O)(c1ccc(NC(=S)NCc2cccnc2)cc1)N1CCNCC1 | IC50 [7]: 490 nM |
